From ChEMBL document CHEMBL1166017, “Alpneumines A-H, new anti-melanogenic indole alkaloids from Alstonia pneumatophora” (Bioorg Med Chem, 2010)
Calls of active or inactive are those of the source. No cut-off for these calls is given here.

Assays:
Tyrosinase = target: T1, Tyrosinase (Agaricus bisporus, UniProt O42713); experiment: Inhibition of mushroom tyrosinase
T1 sequence (O42713 whole entry): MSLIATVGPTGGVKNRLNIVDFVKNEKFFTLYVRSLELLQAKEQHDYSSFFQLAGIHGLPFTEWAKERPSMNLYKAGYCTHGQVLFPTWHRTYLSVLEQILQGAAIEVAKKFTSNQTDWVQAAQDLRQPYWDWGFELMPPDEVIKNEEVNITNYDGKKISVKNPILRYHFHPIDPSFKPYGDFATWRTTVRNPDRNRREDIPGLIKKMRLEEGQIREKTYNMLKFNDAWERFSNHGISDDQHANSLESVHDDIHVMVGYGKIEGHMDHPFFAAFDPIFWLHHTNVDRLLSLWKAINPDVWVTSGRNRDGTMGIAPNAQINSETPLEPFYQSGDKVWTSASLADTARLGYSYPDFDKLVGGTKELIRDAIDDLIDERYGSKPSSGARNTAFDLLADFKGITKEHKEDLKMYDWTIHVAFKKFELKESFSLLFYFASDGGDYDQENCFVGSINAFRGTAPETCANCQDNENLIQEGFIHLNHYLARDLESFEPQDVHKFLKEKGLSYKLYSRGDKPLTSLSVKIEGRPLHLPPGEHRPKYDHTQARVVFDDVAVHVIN

B16 [1] = experiment: Antimelanogenic activity in mouse B16 cells assessed as decrease in intracellular melanin level after 4 days; assay type: functional, cell-based; conditions: B16, 96 h
How it was run: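 B16 cells in DMEM with 10% FBS and penicillin/streptomycin, seeded at 5000 cells/well and preincubated 24 h at 37 °C in 5% CO2. Cultured with IBMX (100 µM) with or without sample at 6.3–100 µM for 48 h, then in fresh medium under the same conditions for a further 48 h. Cells dissolved in 1 N NaOH at 90 °C for 1 h. Relative melanin read at 400 nm. Arbutin was the positive control.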

B16 [2] = experiment: Antimelanogenic activity in mouse B16 cells assessed as decrease in intracellular melanin level at IC50 after 4 days; assay type: functional; set-up: scale not given: the % may be the effect or the level left
B16 [3] = experiment: Inhibition of tyrosinase expression in mouse B16 cells after 1 hr by Western blotting; assay type: functional, cell-based
How it was run: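 B16 cells were treated with sample at 50 and 75 µM plus 0.1 mM IBMX, then lysed. Lysates were run on 7.5% SDS–PAGE and transferred to PVDF, which was blocked 1 h in 5% skim milk. Anti-tyrosinase (1:2000) was applied overnight and anti-β-actin (1:2000) for 1 h, followed by HRP-conjugated secondary IgG.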

B16 [4] = experiment: Cytotoxicity against mouse B16 cells assessed as cell viability after 4 days by MTT assay; assay type: cell-based; conditions: b16, 96 h
How it was run: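 B16 cells were cultured as for the melanin assay: IBMX 100 µM and sample at 6.3–100 µM for 4 days. MTT (5 mg/mL solution) was added for 2 h, and the formazan was dissolved in DMSO. Absorbance was read at 550 and 700 nm. Viability was taken from the absorbance difference between samples and controls, in triplicate.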

Row | SMILES | IC50 (B16 [1]) | IC50 (Tyrosinase) | Activity (B16 [2]) | other results
1 | COC(=O)C1=C2Nc3ccccc3[C@]23CCN2C[C@@H](C(C)=O)[C@H]1C[C@@H]23 [ALPNEUMINE E] | 71.4 µM | > 100 µM |  | 
2 | COC(=O)C1=C2Nc3c(O)cccc3[C@]23CC[N+]2([O-])C[C@H](C(C)=O)[C@H]1C[C@H]32 (some centres not stated) [ALPNEUMINE A] |  | > 100 µM |  | 
3 | COC(=O)C1=C2Nc3ccccc3[C@]23CC[N+]2([O-])C[C@H](C(C)=O)[C@H]1C[C@H]32 (some centres not stated) [ALPNEUMINE C] |  | > 100 µM |  | 
4 | COC(=O)C1=C2Nc3c(O)cccc3[C@]23CCN2C[C@H](C(C)=O)[C@H]1C[C@@H]23 [ALPNEUMINE B] |  | > 100 µM |  | 
5 | COC(=O)[C@@]12COCC[C@H]3[C@@H]1CC[N@+](C)([O-])[C@H]3c1c2[nH]c2ccccc12 [ALPNEUMINE H] |  | > 100 µM |  | 
6 | COC(=O)C1=C2Nc3c(O)cccc3[C@]23CCN2C[C@@H](C(C)=O)[C@H]1C[C@@H]23 [ALPNEUMINE D] |  | > 100 µM |  | 
7 | COC(=O)[C@@]12CO[C@@]3(O)[C@H]1CCN1CC[C@H]3[C@@H]1c1c2[nH]c2ccccc12 [ALPNEUMINE F] |  | > 100 µM |  | 

Further lines, with some results ahead:

Row | IC50 (B16 [1]) | SMILES | IC50 (Tyrosinase) | Activity (B16 [2]) | other results
8 | 49.8 µM | CC[C@@]12C=C(C(=O)OC)n3c4c(c5ccccc53)CCN(CCC1)[C@H]42 [APOVINCAMINE] |  | <50% | 
9 | 68.9 µM | CC[C@]12CCCN3CCc4c(n(c5ccccc45)[C@@](O)(C(=O)OC)C1)[C@@H]32 [VINCAMINE] |  | <50% | 
10 | 58.3 µM | CC[C@]12CCC[N+]3([O-])CCc4c(n(c5ccccc45)[C@@](O)(C(=O)OC)C1)[C@H]23 (some centres not stated) [ALPNEUMINE G] | > 100 µM | <50% | Activity (B16 [3]): Active; Activity (B16 [4]): Dose-dependent effect
